Measurements: ChEMBL document CHEMBL5352453, “Hit-to-lead optimization of a 2-aminobenzimidazole series as new candidates for chagas disease” (Eur J Med Chem, 2023)
pIC50: −log10 of the molar value.

Tests used:
[1] = test system: Trypanosoma cruzi; assay: Antitrypanosomal activity against intracellular Trypanosoma cruzi amastigote infected mouse 3T3 cells assessed as reduction in amastigote population measured after 48 hrs
[2] = test system: Trypanosoma cruzi; assay: Antitrypanosomal activity against intracellular Trypanosoma cruzi amastigote infected primary peritoneal mouse macrophages assessed as reduction in amastigote population measured after 96 hrs; format: functional, organism-based; settings: for pIC50: 96 h; for IC90: time 96 hrs
Summary of the method: (§1)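 High-content imaging of primary mouse macrophages infected with T. cruzi. Counts both amastigotes per cell and percentage of infected cells. 96 h exposure, with maximal activity scored at 10 µM. IC50 and IC90 against intracellular amastigotes taken from the same 96 h incubation.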

[3] = test system: Trypanosoma cruzi; assay: Antitrypanosomal activity against intracellular Trypanosoma cruzi amastigote infected primary peritoneal mouse macrophages assessed as reduction in amastigote population; format: functional; design: concentration or dose not given beside the values
Summary of the method: as §1

[4] = test system: Trypanosoma cruzi; assay: Antitrypanosomal activity against intracellular Trypanosoma cruzi amastigote infected primary peritoneal mouse macrophages assessed as reduction in infection rate; format: functional
Summary of the method: as §1

[5] = Metabolic stability in CD1 mouse liver microsomes assessed as intrinsic clearance measured upto 60 mins by LC-MS/MS analysis; format: ADME; settings: read-out: CLH
Summary of the method: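 CD1 mouse liver microsomes at 0.25 mg/mL, compound at 0.5 µM, pH 7.4, 37 °C, started with NADPH. Sampled at 0, 5, 10, 20, 30 and 60 min and quenched with acetonitrile:methanol containing tolbutamide. Measured by LC-MS/MS; CLint (k × 1000/0.25, µL/min/mg) derived by non-linear regression of % remaining over time.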

[6] = test system: Trypanosoma cruzi; assay: Antitrypanosomal activity against Trypanosoma cruzi Tulahuen CL2 amastigotes expressing beta galactosidase infected in human MRC5 cells assessed as reduction in parasite burden using chlorophenol red beta-D-galactopyranoside as substrate and measured after 7 days by spectrophotometric analysis; format: functional, organism-based; settings: Tulahuen CL2, MRC5, 168 h
Summary of the method: (§2)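 T. cruzi Tulahuen CL2 β-galactosidase strain grown in MRC-5 cells (MEM, 5% heat-inactivated FCS, 37 °C, 5% CO2). MRC-5 cells (4 x 10^3/well) plus parasites (4 x 10^4/well) exposed 7 days to 4-fold dilutions from 64 µM down; final DMSO <1%. CPRG with Nonidet added, absorbance at 540 nm after 4 h. IC50 calculated against untreated-infected (100%) and non-infected (0%) controls. SI = MRC-5 CC50/IC50.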

[7] = Selectivity index, ratio of CC50 for cytotoxicity against human MRC5 cells to EC50 for Trypanosoma cruzi Tulahuen CL2 amastigotes expressing beta galactosidase infected in human MRC5 cells; format: toxicity, cell-based; settings: read-out: Selectivity Index
Summary of the method: as §2

[8] = Drug metabolism in S9 cells assessed as turnover; settings: mouse
[9] = Cytotoxicity against primary peritoneal mouse macrophages assessed as reduction in cell viability measured after 24 hrs by colorimetric assay; format: toxicity, cell-based, Peritoneal macrophage
[10] = Cytotoxicity against human HepG2 cells assessed as reduction in cell viability measured after 24 hrs by colorimetric assay; format: toxicity, cell-based
[11] = Cytotoxicity against mouse 3T3 cells assessed as reduction in cell viability measured after 24 hrs by colorimetric assay; format: toxicity, cell-based; settings: NIH3T3 cells
[12] = Kinetic solubility of the compound at pH 7.4 PBS buffer measured after 24 hrs shaken by LC-MS/MS analysis; format: physicochemical; settings: read-out: Kinetic_solubility
Summary of the method: (§3)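 Compounds from 10 mM DMSO stocks diluted in PBS pH 7.4 or pH 2.0 to 250 µM final, 2.5% DMSO, in duplicate. Shaken 24 ± 1 h at 200 rpm, room temperature, then centrifuged to remove precipitate. Supernatant quantified by LC-MS/MS against per-compound calibration at 1–50 µM.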

[13] = Cytotoxicity against human MRC5 cells assessed as reduction in cell viability measured after 24 hrs by colorimetric assay; format: toxicity, cell-based
[14] = Passive permeability of the compound at 10 uM at pH 6.5 to 7.4 donor portion/acceptor portion by PAPMA assay; format: ADME; settings: not told, read-out: permeability
Summary of the method: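 PAMPA on pre-coated membranes. Donor holds 10 µM compound in PBS pH 6.5; acceptor holds PBS pH 7.4. Incubated 5 h at 37 °C. Donor, acceptor and initial donor samples quenched and quantified by LC-MS/MS to calculate effective permeability (Pe). Run in triplicate.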

[15] = Cytotoxicity against rat L6 cells assessed as reduction in cell viability measured after 24 hrs by colorimetric assay; format: toxicity, cell-based
[16] = Kinetic solubility of the compound at pH 2 PBS buffer measured after 24 hrs shaken by LC-MS/MS analysis; format: physicochemical; settings: read-out: Kinetic_solubility
Summary of the method: as §3

CC[C@@H]([C@H](C)O)n1ncn(-c2ccc(N3CCN(c4ccc(OC[C@@H]5CO[C@@](Cn6cncn6)(c6ccc(F)cc6F)C5)cc4)CC3)cc2)c1=O [POSACONAZOLE]
pIC50 [1]: 8.70
pIC50 [2]: 9.00
IC90 [2]: 0.002 µM
Activity [3]: 100%
inhibition (INH) [4]: 98%

CCCn1c(NC(=O)c2ccccn2)nc2cc(F)ccc21
microsomal CLint [5]: 413 µL/min/mg
pIC50 [6]: 5.96
selectivity ratio [7]: 7
metabolised [8]: 66.2%

N#Cc1ccc2nc(NC(=O)c3cc(C(F)(F)F)n[nH]3)n(CC(F)(F)F)c2c1
pIC50 [2]: 6.24
IC90 [2]: 0.88 µM
Activity [3]: 99%
CC50 at 24 h [9]: 25 µM
CC50 at 24 h [10]: 1.8 µM
CC50 at 24 h [11]: > 40 µM
microsomal CLint [5]: 25 µL/min/mg
solubility kinetic at 24 h [12]: < 1 µM
CC50 at 24 h [13]: > 64 µM
pIC50 [6]: 5.82
selectivity ratio [7]: > 42
inhibition (INH) [4]: 97%
Papp at 10 µM [14]: 2 ×10⁻⁶ cm/s
CC50 at 24 h [15]: 12 µM
solubility kinetic at 24 h [16]: < 1 µM

CCCn1c(NC(=O)c2cccnc2)nc2cc(F)ccc21
microsomal CLint [5]: 164 µL/min/mg
pIC50 [6]: 5.09
selectivity ratio [7]: > 8
metabolised [8]: 1.91%

O=C(Cn1ccnc1[N+](=O)[O-])NCc1ccccc1 [BENZNIDAZOLE]
pIC50 [1]: 5.59
pIC50 [2]: 5.58
IC90 [2]: 12.6 µM
Activity [3]: 99%
inhibition (INH) [4]: 94%

N#Cc1ccc2nc(NC(=O)c3ccc(C(F)(F)F)nc3)n(CC(F)(F)F)c2c1
pIC50 [2]: 6.72
IC90 [2]: 0.57 µM
Activity [3]: 99%
CC50 at 24 h [9]: 8 µM
CC50 at 24 h [10]: 1.1 µM
CC50 at 24 h [11]: > 40 µM
microsomal CLint [5]: 18 µL/min/mg
solubility kinetic at 24 h [12]: < 1 µM
CC50 at 24 h [13]: > 64 µM
pIC50 [6]: 5.59
selectivity ratio [7]: > 25
inhibition (INH) [4]: 98%
Papp at 10 µM [14]: 5.4 ×10⁻⁶ cm/s
CC50 at 24 h [15]: 18 µM
solubility kinetic at 24 h [16]: < 1 µM

Cn1nc(C(F)(F)F)cc1C(=O)Nc1nc2ccc(C#N)cc2n1CCF
microsomal CLint [5]: 39 µL/min/mg
pIC50 [6]: 5.68
selectivity ratio [7]: 11

Cc1nc(C)c(C(=O)Nc2nc3ccc(C#N)cc3n2CC(F)(F)F)s1
microsomal CLint [5]: 595 µL/min/mg
pIC50 [6]: 6.27
selectivity ratio [7]: 14

CCCn1c(NC(=O)Cc2ccc(Cl)cc2)nc2cc(C(F)(F)F)ccc21
microsomal CLint [5]: 283 µL/min/mg
pIC50 [6]: 6.13
selectivity ratio [7]: 15

Cn1nc(C(F)(F)F)cc1C(=O)Nc1nc2ccc(C#N)cc2n1CC(F)(F)F
pIC50 [1]: 6.00
pIC50 [2]: 6.72
IC90 [2]: 0.36 µM
Activity [3]: 99%
CC50 at 24 h [9]: 1 µM
CC50 at 24 h [10]: 1.1 µM
CC50 at 24 h [11]: > 40 µM
microsomal CLint [5]: 28 µL/min/mg
solubility kinetic at 24 h [12]: < 1 µM
CC50 at 24 h [13]: 8 µM
pIC50 [6]: 6.64
selectivity ratio [7]: 34
inhibition (INH) [4]: 97%
Papp at 10 µM [14]: 2.4 ×10⁻⁶ cm/s
CC50 at 24 h [15]: 19 µM
solubility kinetic at 24 h [16]: < 1 µM

N#Cc1ccc2nc(NC(=O)c3cc(C(F)(F)F)n[nH]3)n(CC(F)F)c2c1
microsomal CLint [5]: 70 µL/min/mg
pIC50 [6]: 6.31
selectivity ratio [7]: 11

CCCn1c(NC(=O)Cc2ccc(F)cc2)nc2ccc(C(=O)N3CCOCC3)cc21
microsomal CLint [5]: 23 µL/min/mg
pIC50 [6]: 4.46
selectivity ratio [7]: > 2

CCCn1c(NC(=O)c2cccc(C(F)(F)F)n2)nc2cccnc21
microsomal CLint [5]: 285 µL/min/mg
pIC50 [6]: 5.62
selectivity ratio [7]: > 27

CS(=O)(=O)c1ccc2c(c1)nc(NC(=O)c1ccnc(C(F)(F)F)c1)n2CC(F)(F)F
microsomal CLint [5]: 23 µL/min/mg
pIC50 [6]: 6.26
selectivity ratio [7]: 5

Cc1cc(C(=O)Nc2nc3ccc(C#N)cc3n2CC(F)(F)F)nn1C
microsomal CLint [5]: 181 µL/min/mg
pIC50 [6]: 4.19
selectivity ratio [7]: 1

CCCn1c(NC(=O)Cc2ccc(Cl)cc2)nc2ccc(F)cc21
microsomal CLint [5]: 1590 µL/min/mg
pIC50 [6]: 6.25
selectivity ratio [7]: 102

CCCn1c(NC(=O)c2cccnc2)nc2cc(F)c(F)cc21
microsomal CLint [5]: 446 µL/min/mg
pIC50 [6]: 5.68
selectivity ratio [7]: > 30

Cn1nccc1C(=O)Nc1nc2cncnc2n1CC(F)(F)F
microsomal CLint [5]: 24 µL/min/mg
pIC50 [6]: 5.09
selectivity ratio [7]: 3

Cc1nnn(CC(=O)Nc2nc3ccc(C#N)cc3n2CC(F)(F)F)n1
microsomal CLint [5]: 25 µL/min/mg
pIC50 [6]: 4.96
selectivity ratio [7]: > 6

N#Cc1ccc2nc(NC(=O)c3ccnc(C(F)(F)F)c3)n(CC(F)(F)F)c2c1
pIC50 [1]: 5.88
pIC50 [2]: 6.85
IC90 [2]: 0.31 µM
Activity [3]: 98%
CC50 at 24 h [9]: 4 µM
CC50 at 24 h [10]: 2.4 µM
CC50 at 24 h [11]: > 40 µM
microsomal CLint [5]: 27 µL/min/mg
solubility kinetic at 24 h [12]: < 1 µM
CC50 at 24 h [13]: > 64 µM
pIC50 [6]: 6.55
selectivity ratio [7]: > 231
inhibition (INH) [4]: 91%
Papp at 10 µM [14]: 2.3 ×10⁻⁶ cm/s
CC50 at 24 h [15]: 50 µM
solubility kinetic at 24 h [16]: < 1 µM

O=C(Nc1nc2cc(F)ccc2n1C1CCOCC1)c1cccnc1
microsomal CLint [5]: 26 µL/min/mg
pIC50 [6]: 5.07
selectivity ratio [7]: 5

Cn1nccc1C(=O)Nc1nc2ccc(C#N)cc2n1CC(C)(C)O
microsomal CLint [5]: 23 µL/min/mg
pIC50 [6]: 4.89
selectivity ratio [7]: > 5

CCCn1c(NC(=O)c2cccnc2)nc2ccc(C#N)cc21
microsomal CLint [5]: 200 µL/min/mg
pIC50 [6]: 4.74
selectivity ratio [7]: > 4

Cn1nccc1C(=O)Nc1nc2ccc(C#N)cc2n1CCF
microsomal CLint [5]: 154 µL/min/mg
pIC50 [6]: 5.08
selectivity ratio [7]: 2

CC(C)(O)Cn1c(NC(=O)c2ccc(C(F)(F)F)nc2)nc2ccc(C#N)cc21
microsomal CLint [5]: 23 µL/min/mg
pIC50 [6]: 4.43
selectivity ratio [7]: 1

CCCn1c(NC(=O)c2ccccn2)nc2cccnc21
microsomal CLint [5]: 265 µL/min/mg
pIC50 [6]: 5.08
selectivity ratio [7]: > 8

CCCn1c(NC(=O)Cc2ccc(F)cc2)nc2cc(F)c(F)cc21
microsomal CLint [5]: 399 µL/min/mg
pIC50 [6]: 6.28
selectivity ratio [7]: > 121

CN1CCC(n2c(NC(=O)c3ccnn3C)nc3ccc(C#N)cc32)CC1
microsomal CLint [5]: 72 µL/min/mg
pIC50 [6]: 4.47
selectivity ratio [7]: > 2

Cn1nccc1C(=O)Nc1nc2cccnc2n1CC(C)(C)C
microsomal CLint [5]: 222 µL/min/mg
pIC50 [6]: 5.66
selectivity ratio [7]: 20

CCCn1c(NC(=O)Cc2ccc(Cl)cc2)nc2cc(F)ccc21
microsomal CLint [5]: 1510 µL/min/mg
pIC50 [6]: 6.04
selectivity ratio [7]: > 70

Cn1nccc1C(=O)Nc1nc2cc(C#N)cnc2n1CC(C)(C)C
microsomal CLint [5]: 31 µL/min/mg
pIC50 [6]: 6.30
selectivity ratio [7]: 5
